Bioassay records: PubChem, several laboratories
A selection: hits, their analogues and other compounds. The true share with any hit is near 1.3%.
HCV NS3 hel inh = inhibitors of HCV NS3 helicase, primary screen, biochemical, Cy5 molecular beacon fluorescence; Hepatitis C virus NS3 helicase; NS3 helicase DNA unwinding; inhibition, % at 10.9 µM; 290,000 compounds, 0.56% hits; AID 1800, 2009;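 active means inhibition above the mean of all tested compounds plus 3 SD, set per campaign, cut at about 35% in these data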;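 further: 0% = DMSO wells and 100% = thioflavine S control wells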
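Test system: hepatitis C virus NS3 helicase domain fragment enzyme. Also added: annealed dual-labelled DNA beacon duplex, ATP-started. Timing: 60 min unwinding reaction at 25 °C after ATP addition. Technique: Cy5 fluorescence. Measure: % inhibition of unwinding.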
Hep lipid drop = inhibitors of hepatocyte lipid droplet formation, primary screen, imaging, high-throughput imaging, BODIPY stain. 240,000 compounds, 0.4% hits. inhibition, % at 6.5 µM. AML12 mouse hepatocytes, oleate lipid droplets;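 active means lipid droplet intensity inhibited by at least 50%, with more than 500 cells counted; inconclusive means wells with under 300 cells, treated as cytotoxic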
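Test system: AML12 mouse liver cells; schedule: overnight exposure; technique: high-content imaging of BODIPY-stained droplets and DAPI nuclei; read-out: % inhibition of corrected integrated BODIPY droplet signal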
HCV core dimer = inhibitors of HCV core protein dimerization, primary screen, biochemical, TR-FRET, high-throughput. TR-FRET GST/Flag-core106 dimerization, 1536-well. inhibition, % at 5 µM. 300,000 compounds, 0.33% hits. AID 1899, 2009;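 active means inhibition above the mean of all tested compounds plus 3 SD, set per screening campaign, cut at about 45% in these data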
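Test system: GST/Flag-tagged HCV core106 proteins; Medium: KF-containing HEPES buffer, pH 7.45, DTT, CHAPS, BSA; Times: compound-protein-antibody incubation 4 h at 22.5 °C; Detection: TR-FRET 671 and 617 nm emission; Benchmarks: wells lacking GST-core106 and wells with excess unlabelled core106.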
Tb MetRS inh = T. brucei MetRS inhibitors, primary screen, biochemical, luminescence; inhibition, % at 11.9 µM; AID 624268, 2012; 360,000 compounds, 0.4% hits; purified T. brucei MetRS, ATP depletion, Kinase-Glo luminescence; methionyl-tRNA synthetase (Trypanosoma brucei brucei);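 active means inhibition above a per-plate cutoff of the control wells' mean inhibition plus 3 SD, cut at about 5.5% in these data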;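 further: 0% = DMSO wells median and 100% = median of wells with control inhibitor compound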
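Test system: purified T. brucei MetRS enzyme. Also added: ATP, methionine and E. coli bulk tRNA substrates. Compound: 11.9 µM single point. Schedule: 15 min enzyme-compound preincubation, 2 h reaction, 10 min detection, 25 °C. Signal: luciferase luminescence of residual ATP, Kinase-Glo. Evaluation: percent inhibition versus plate control medians. Controls: DMSO wells, low control.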
NS3 helicase cf = HCV NS3 helicase inhibitors, retest, confirmation, biochemical, Cy5 molecular beacon fluorescence, triplicate; shares compounds with HCV NS3 hel inh; NS3 helicase DNA unwinding; inhibition, % at 10.9 µM; 1,600 compounds, 31% hits;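 active means inhibition above the mean of all tested compounds plus 3 SD, cutoff set per campaign, cut at about 36% in these data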
DNA FID counter = compounds displacing fluorescent DNA intercalator, artefact control for HCV NS3 helicase inhibitor project, biochemical, FID fluorescence, triplicate; inhibition, % at 7.9 µM; shares compounds with HCV NS3 hel inh; DNA fluorescent intercalator displacement; 1,600 compounds, 4% hits; AID 1945, 2009; in the data active means inhibition above about 37%;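 further: 0% = vehicle and 100% = reference compound; higher means more displacement of ethidium bromide from the DNA hairpin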
DNA FID DR = compounds displacing fluorescent intercalator from DNA, dose response, counter-screen for HCV NS3 helicase inhibitor project, biochemical, fluorescence; fluorescent intercalator displacement from DNA; 120 tested, under 10 active; AID 2172, 2009; IC50, µM; shares compounds with HCV NS3 hel inh; call rule not given here
The depositor's hits bear a star; i = inactive; ? = inconclusive; . = not tested or not shown.

SMILES | HCV NS3 hel inh | Hep lipid drop | HCV core dimer | Tb MetRS inh | NS3 helicase cf | DNA FID counter | others
O=C(NCc1ccccc1)C(C1CC1)n1c(=O)c(-c2ccco2)nc2ccccc21 (stereo not drawn) | . | . | . | -0.2 | . | .
OC(c1ccccc1)c1ncc(-c2ccccc2Cl)[nH]1 (stereo not drawn) | . | . | . | -0.2 | . | .
COc1ccc(-c2ccc(CCC(=O)O)n2-c2ccccc2O)cc1 | 45.5* | 12.5 | -0.8 | -0.7 | 6.0 | -3.1
Cc1c2c(=O)n(-c3nc4ccccc4s3)nc-2cc(O)n1Cc1ccccc1 | 48.3* | 13.7 | . | -0.7 | 46.5* | 11.6
O=C(O)c1ccc2c(c1)C(=O)/C(=C/c1ccccc1)C2=O | 5.1 | -10.9 | -29.2 | 0.5 | . | .
COc1ccc(N=C2NC(=O)/C(=C\C=C\c3ccco3)S2)cc1 | 46.3* | -12.9 | . | 0.2 | 36.5* | 8.4 | DNA FID DR=>79.4
COc1ccc(OC)c(C(=O)N(C)C2CCCN(Cc3ccccc3F)C2)c1 (stereo not drawn) | 2.5 | -8.3 | 17.6 | 0.1 | . | .
CC(=O)OCCNc1cc(SCc2ccco2)c2nonc2c1[N+](=O)[O-] | 46.9* | -2.6 | 3.6 | 0.0 | -17.1 | 19.5
Cc1cc(N2C(=O)C(O)=C(C(=O)c3cc4ccccc4o3)C2c2ccc([N+](=O)[O-])cc2)no1 (stereo not drawn) | 23.9 | 17.8 | 15.5 | -0.3 | . | .
O=C(NCCNc1ccc([N+](=O)[O-])cc1)c1ccccc1Cl | . | . | . | 0.5 | . | .
Nc1c(C(=O)Nc2ccccc2)sc2nc3c(c(-c4ccco4)c12)CCC3 | 41.2* | . | 14.8 | -1.6 | -10.1 | -16.3
C=CCn1c(SCC(C)=O)nc2scc(-c3ccco3)c2c1=O | 39.0* | 6.7 | 31.5 | -0.7 | -0.9 | 3.8
Cc1cccc(OCC(=O)Nc2cc(NC(=O)COc3cccc(C)c3)cc(C(=O)O)c2)c1 | 40.9* | 21.3 | -1.0 | -0.5 | 63.3* | -23.4
CCC1COCCS(=O)(=O)N1Cc1ccc(F)cc1 (stereo not drawn) | -30.6 | -3.4 | -10.3 | -0.5 | . | .
Clc1ccccc1-c1cnc2sc(NCc3ccc4c(c3)OCO4)nn12 | . | . | . | -0.2 | . | .
NC(=O)C(CC(=O)O)NC(=O)[C@@H]1CCCCNc2c(I)cc([N+](=O)[O-])cc2C(=O)N[C@@H](CO)C(=O)NCC(=O)N1 (stereo partly drawn) | 18.2 | -6.4 | . | . | . | .
CC(C)C1Nc2c(O)cc(Cl)c([N+](=O)[O-])c2C2C=CCC21 (stereo not drawn) | 36.7* | -22.7 | . | -0.1 | 58.4* | 11.0
CC1CCCCN1C(=O)Cn1cc(C(=O)c2ccco2)c2ccccc21 (stereo not drawn) | 38.3* | 0.0 | 1.2 | -0.1 | -8.2 | -23.5
O=C1/C(=C/C=C/c2ccco2)SC(=S)N1c1ccc(O)cc1 | 51.1* | -23.5 | 74.0* | 1.4 | 90.8* | 20.6 | DNA FID DR=i
O=C(NN1C(=O)/C(=C/C=C/c2ccco2)SC1=S)c1ccncc1 | 40.0* | -2.9 | 47.2* | 0.4 | 77.9* | 6.9
Cc1ccc(S(=O)(=O)N(C)CCCC(=O)Nc2ccc(C)cc2C)cc1 | -6.3 | -16.9 | -6.1 | -0.3 | . | .
COCCOC(=O)C1=C(C)NC(=O)NC1c1ccc(-c2cc(Cl)ccc2Cl)o1 (stereo not drawn) | 42.9* | -28.5 | 6.1 | -0.8 | -19.6 | -19.4
CCNc1ccc(Br)cc(C(=O)/C=C/c2ccc3c(c2)OCO3)c1=O | 46.7* | . | 57.8* | -0.4 | 40.7* | -4.6
CN1C(=O)N(C)c2cccc3cccc1c23 | 3.7 | -2.5 | -8.3 | 0.1 | . | .
Cc1cc(OCc2nnc(SC(C)C(=O)O)n2-c2ccccc2)ccc1Cl (stereo not drawn) | 53.2* | 5.4 | -1.5 | -0.2 | 39.7* | -27.1
SMILES | HCV NS3 hel inh | Hep lipid drop | HCV core dimer | Tb MetRS inh | NS3 helicase cf | DNA FID counter | others
Cc1ccc(C(=O)N/N=C/c2ccc(-c3ccc(Br)cc3[N+](=O)[O-])o2)o1 | 48.1* | -2.0 | 24.6 | 2.4 | 2.4 | 8.9
CCCn1c(/C=C/c2ccco2)nc2ccccc21 | 52.2* | -15.6 | 50.9* | -0.3 | 0.9 | 4.8
O=S1(=O)CCOCCN1Cc1ccc(Cl)cc1Cl | 36.6* | . | 2.1 | . | -18.0 | 5.7
COC(=O)C[C@@H]1C=C[C@H](NC(=O)Nc2ccc(OC)cc2)[C@@H](CO)O1 | . | . | . | -0.5 | . | .
Cc1ccc(N=C2NC(=O)/C(=C\c3ccco3)S2)cc1 | 39.7* | -11.1 | 10.5 | 0.1 | -4.1 | -2.8
CCOc1ccc(S(=O)(=O)NCCC(=O)NCCc2ccc(OCC)c(OCC)c2)cc1 | . | . | -8.7 | -0.3 | . | .
O=C(O)CN1C(=O)/C(=C\c2ccccc2OCc2ccc(Cl)cc2Cl)SC1=S | 47.1* | 1.9 | 21.1 | 3.4 | 66.0* | 32.4
Clc1cccc(Cl)c1C1Nc2cccc3cccc(c23)N1 | 74.8* | -13.3 | 37.0 | -0.2 | -33.1 | 20.5
CS(=O)(=O)c1nsc2nc(=O)c(/C=C3\C=Nc4ccccc43)c(N)n12 | 7.2 | 0.7 | -3.0 | 0.6 | . | .
O=C(O)c1cccc(NC(=S)NC(=O)c2ccc3ccccc3c2)c1 | 40.7* | -3.7 | 3.8 | -0.3 | 58.3* | -7.1
COc1cc(NC(=S)NCCN2CCOCC2)cc(OC)c1 | 18.2 | 5.2 | -16.9 | -0.1 | . | .
O=C1c2ccccc2-c2onc3ccc(NCc4ccco4)c1c23 | 40.8* | . | -49.0 | -1.4 | 21.1 | -88.4
Cc1nn(-c2ccccc2)c2c1C(c1ccc(O)c(O)c1)N1C(=N2)C(Nc2ccccc2)=Nc2ccccc21 (stereo not drawn) | 32.6 | . | 38.8 | -0.3 | . | .
CCN(CC)c1ccc2nc3c4ccccc4c(=O)cc-3oc2c1 | 71.3* | 26.0 | . | . | 101.5* | 3.9
Fc1ccc(C2CC(c3ccco3)=NN2c2ccccc2)cc1 (stereo not drawn) | 3.9 | . | -2.2 | -0.3 | . | .
CC1(C)Cc2c(c(-c3ccco3)nc3sc4c(NCCCO)ncnc4c23)CO1 | 60.1* | . | 1.8 | -0.9 | -20.8 | -17.6
Cc1ccc(Cn2cc(/C=C/C(=O)O)c(-c3ccccc3)n2)cc1 | 17.6 | . | 1.5 | -0.5 | . | .
COc1ccc(/C=N/NC2=NS(=O)(=O)c3ccccc32)cc1OC(C)=O | 51.5* | -9.2 | -3.4 | -0.7 | -0.2 | -1.1
COc1ccccc1/C=C/C1=NC(=C\C=C/c2ccccc2)/C(=O)O1 | 46.2* | 2.3 | 34.8 | -0.5 | 61.3* | -27.0 | DNA FID DR=>79.4
